In data set [1] the test system is L5178Y. The data set is described as follows: Cytotoxicity against mouse L5178Y cells assessed as reduction in cell viability incubated for 72 hrs by MTT assay. The class given is functional, cell-based. The procedure, abridged:
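Murine L5178Y lymphoma cells were the cells tested, with kahalalide F run in parallel as the positive control. The read-out was IC50.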

The test system of data set [2] is A2780. The data set is described as follows: Cytotoxicity against human A2780 cells assessed as reduction in cell viability incubated for 72 hrs by MTT assay. The format is functional, cell-based.
Data set [3] relates to HEK293. The data set is described as follows: Cytotoxicity against HEK293 cells assessed as reduction in cell viability incubated for 72 hrs by MTT assay. The format is cell-based. As to conditions: Homo sapiens, HEK293, 72 h; call rule not given here.
The subject of data set [4] is J82. The data set is described as follows: Cytotoxicity against human J82 cells assessed as reduction in cell viability incubated for 72 hrs by high content analysis based fluorescent live/dead assay. The format is functional. Summed up:
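J82 bladder cancer cells were analysed by fluorescent live/dead staining. An imaging system gave direct counts of live and dead cells, and IC50 values were derived from these counts.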

The nature of data set [5]: Selectivity index, ratio of IC50 for HEK293 cells to IC50 for human A2780 cells. As to conditions: HEK293 cells versus A2780 cells, read-out: Ratio IC50. The class given is toxicity. The procedure, abridged:
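Selectivity index is the IC50 against HEK-293 cells divided by the IC50 against A2780 ovarian cancer cells, each from this paper's cytotoxicity testing.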

Where [6] appears, read: Mus musculus, L5178Y, 72 h, read-out: IC50.
The mark [7] stands for this setting: Homo sapiens, A2780, 72 h, read-out: IC50.
Setting [8] is: Homo sapiens, J82, 72 h, read-out: IC50.

Take `CC(C)=CCc1ccc2[nH]c3c(c2c1)C[C@@H]1CC[C@@]2(O)C4=CC(=O)[C@@H](C(C)(C)O)O[C@H]4CC[C@]2(C)[C@@]31C`: the IC50 is 12.9 µM in data set [1] (setting [6]) and “Not Active” in data set [2] (a2780).
In the case of `CC(C)(O)[C@H]1O[C@@]2(O)CC[C@@]3(C)[C@@H](CC[C@H]4Cc5c([nH]c6ccccc56)[C@@]43C)C2=CC1=O`, the IC50 in data set [1] (setting [6]) is 6.2 µM; in data set [2] (a2780), “Not Active”; in data set [3], 39.8 µM.
`CC1(C)CC2=C(Cc3cc4c5c([nH]c4cc32)[C@@]2(C)[C@@H](CC[C@@]3(O)C4=CC(=O)[C@@H](C(C)(C)O)OC4=CC[C@@]32C)C5)C(C)(C)O1`: the IC50 was determined as 8.1 µM in data set [1] (setting [6]), 7.8 µM in data set [2] (setting [7]), 31.7 µM in data set [4] (setting [8]) and 37.4 µM in data set [3]. The selectivity ratio in data set [5] worked out at 4.8.
As to `CC1(C)CC2=C(Cc3cc4c(cc32)NC(=O)[C@@]2(C)[C@@H](CC[C@@]3(O)C5=CC(=O)[C@@H](C(C)(C)O)O[C@H]5CC[C@@]32C)CC4=O)C(C)(C)O1`, the IC50 in data set [1] (setting [6]) is 7.6 µM; in data set [2] (setting [7]), 11.9 µM; in data set [4] (setting [8]) it was 29.4 µM; in data set [3], 28.3 µM. The selectivity ratio in data set [5] stood at 2.4.
As for `CO[C@]12CC[C@@]3(C)[C@@](O)(CC[C@H]4Cc5c([nH]c6cc7c(cc56)CC5=C7CC(C)(C)OC5(C)C)[C@@]43C)C1=CC(=O)[C@@H](C(C)(C)O)O2`, the IC50 entry is “Not Active” in data set [1] (l5178y), 32.2 µM in data set [2] (setting [7]) and 96.7 µM in data set [4] (setting [8]).
On to `CC(C)(O)[C@H]1O[C@@]2(O)CC[C@@]3(C)C(=CC[C@H]4Cc5c([nH]c6ccccc56)[C@@]43C)C2=CC1=O`, for which the IC50 in data set [1] (setting [6]) was 5.3 µM; in data set [2] (a2780), “Not Active”; in data set [3], 27.9 µM.
In the case of `CC(C)(O)[C@H]1O[C@H]2CC[C@@]3(C)[C@@H](CC[C@H]4Cc5c([nH]c6ccccc56)[C@@]43C)C2=C[C@H]1O`, the IC50 result in data set [1] (l5178y) was “Not Active”; in data set [2] (setting [7]), 28.5 µM.
For the compound `CC1(C)O[C@@]23CC[C@@]4(C)C(=CC[C@H]5Cc6c([nH]c7ccccc67)[C@@]54C)C2=CC(=O)[C@@H]1O3`, the IC50 in data set [1] (setting [6]) came out at 5.3 µM; in data set [2] (setting [7]) it was 12.2 µM; in data set [4] (setting [8]) it was 42.1 µM; in data set [3], 21.7 µM. Also, the selectivity ratio in data set [5] stood at 1.8.
Take `CO[C@]12CC[C@@]3(C)[C@@](O)(CC[C@H]4Cc5c([nH]c6ccccc56)[C@@]43C)C1=CC(=O)[C@@H](C(C)(C)O)O2`: the IC50 result is “Not Active” in data set [1] (l5178y), 12.2 µM in data set [2] (setting [7]) and 55.3 µM in data set [4] (setting [8]).
As for `CC1(C)CC2=C(Cc3cc4c5c([nH]c4cc32)[C@@]2(C)[C@@H](CC[C@@]3(O)C4=CC(=O)[C@@H](C(C)(C)O)O[C@H]4CC[C@@]32C)C5)C(C)(C)O1`, the IC50 in data set [1] (setting [6]) is 10.9 µM; in data set [2] (setting [7]), 12.8 µM.
Turning to `CO[C@]12CC[C@@]3(C)[C@@](O)(CC[C@H]4CC(=O)c5cc6c(cc5NC(=O)[C@@]43C)C3=C(C6)C(C)(C)OC(C)(C)C3)C1=CC(=O)[C@@H](C(C)(C)O)O2`, the IC50 result in data set [1] (l5178y) is “Not Active”; in data set [2] (setting [7]), 19.4 µM; in data set [4] (setting [8]) it was 73 µM.
With `CC(C)=CCc1ccc2[nH]c3c(c2c1)C[C@@H]1CC[C@@]2(O)C4=CC(=O)[C@@H]5O[C@@]4(CC[C@]2(C)[C@@]31C)OC5(C)C`, the IC50 entry was “Not Active” in data set [1] (l5178y) and 19.8 µM in data set [2] (setting [7]).
As to `CC1(C)O[C@@]23CC[C@]4(C)c5cc6[nH]c7ccccc7c6cc5CC[C@H]4C2=CC(=O)[C@@H]1O3`, the IC50 in data set [1] (setting [6]) was found to be 3.6 µM; in data set [2] (setting [7]), 8.7 µM; in data set [4] (setting [8]), 40.6 µM; in data set [3] it was 28.5 µM. The selectivity ratio in data set [5] amounted to 3.3.
`CC1(C)CC2=C(Cc3cc(C(=O)C[C@@H]4CC[C@@]5(O)C6=CC(=O)[C@@H](C(C)(C)O)O[C@H]6CC[C@]5(C)[C@@]4(C)C(=O)O)c(N)cc32)C(C)(C)O1`: the IC50 entry is “Not Active” in data set [1] (l5178y), 51.5 µM in data set [2] (setting [7]) and “Not Active” in data set [4] (j82).
As to `CC(C)(O)[C@H]1O[C@H]2CC[C@@]3(C)[C@@H](CC[C@H]4Cc5c([nH]c6ccccc56)[C@@]43C)C2=CC1=O` [DEHYDROXYPAXILLINE], the IC50 entry in data set [1] (l5178y) is “Not Active”; in data set [2] (setting [7]), 17.1 µM.
As for `CC(C)=CCC[C@]1(C)[C@@H](O)CC[C@@]2(C)[C@H]1CC[C@H]1Cc3c([nH]c4ccccc34)[C@@]12C` [EMINDOLE SB], the figures for the IC50 in data set [1] (setting [6]), in data set [2] (setting [7]) and in data set [3] were 18.3 µM, 8.2 µM and 44.6 µM, respectively. The selectivity ratio in data set [5] came to 5.4.
As for `CC(C)(O)[C@@H]1CC[C@]2(C)[C@H](CC[C@@]3(C)[C@H]2CC[C@H]2Cc4c([nH]c5ccccc45)[C@@]23C)O1` [PASPALINE], the IC50 entry in data set [1] (l5178y) is “Not Active”; in data set [2] (setting [7]), 5.3 µM; in data set [3], 43 µM. Further, the selectivity ratio in data set [5] amounted to 8.1.

The values above are taken from ChEMBL document CHEMBL4392865, “Indole Diterpenoids from an Endophytic Penicillium sp” (J Nat Prod, 2019).
